This note sets out measurements from ChEMBL document CHEMBL3112473, “Synthesis of a novel series of thiazole-based histone acetyltransferase inhibitors” (Bioorg Med Chem, 2014).

Molecules are shown by their SMILES. Calls of active or inactive are those of the source. The calls are words filed in the database; no cut-off is given here.

Data set [1] relates to Saccharomyces cerevisiae. In words: Growth inhibition of Saccharomyces cerevisiae BY4742 harboring gcn5delta mutant at 0.2 mM after 48 hrs. Type of data set: functional, organism-based. The procedure, abridged: (§1)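 Spot assay on S. cerevisiae. Wild type (S288c or BY4742) and isogenic HAT deletion strains were used: gcn5Δ, elp3Δ and sas2Δ in S288c; gcn5Δ and rtt109Δ in BY4742. Growth was scored against wild type after 48 h at 28 °C.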

Data set [2] deals with Saccharomyces cerevisiae. Briefly: Growth inhibition of Saccharomyces cerevisiae S288c harboring gcn5delta mutant at 0.2 mM after 48 hrs. Format: functional, organism-based. The procedure, abridged: as §1
The subject of data set [3] is Saccharomyces cerevisiae. In words: Reduction of growth of Saccharomyces cerevisiae harboring gcn5delta mutant at 0.2 mM after 48 hrs. Format: functional, organism-based. An outline of the steps: as §1
Data set [4] has as its system Saccharomyces cerevisiae. Briefly: Reduction of wild type Saccharomyces cerevisiae growth at 0.2 mM after 48 hrs. Type of data set: functional, organism-based. An outline of the steps:
as §1

The test system of data set [5] is Saccharomyces cerevisiae. In words: Growth inhibition of Saccharomyces cerevisiae S288c harboring sas2delta mutant at 0.5 mM after 48 hrs. Format: functional, organism-based. An outline of the steps: as §1
The subject of data set [6] is Saccharomyces cerevisiae. Briefly: Growth inhibition of Saccharomyces cerevisiae BY4742 harboring rtt109delta mutant at 0.5 mM after 48 hrs. Format: functional, organism-based. The procedure, abridged:
as §1

The subject of data set [7] is Saccharomyces cerevisiae. In words: Growth inhibition of Saccharomyces cerevisiae S288c harboring elp3delta mutant at 0.5 mM after 48 hrs. Format: functional, organism-based. An outline of the steps: as §1
Data set [8] relates to Saccharomyces cerevisiae. Briefly: Growth inhibition of Saccharomyces cerevisiae BY4742 harboring gcn5delta mutant at 0.5 mM after 48 hrs. Type of data set: functional, organism-based. The procedure, abridged:
as §1

For data set [9], the system named is Saccharomyces cerevisiae. In words: Growth inhibition of Saccharomyces cerevisiae S288c harboring gcn5delta mutant at 0.5 mM after 48 hrs. Format: functional, organism-based. The procedure, abridged:
as §1

In data set [10] the test system is Saccharomyces cerevisiae. Briefly: Reduction of growth of Saccharomyces cerevisiae harboring gcn5delta mutant at 0.5 mM after 48 hrs. Type of data set: functional, organism-based. The procedure, abridged:
as §1

Data set [11] concerns Saccharomyces cerevisiae. Briefly: Reduction of wild type Saccharomyces cerevisiae growth at 0.5 mM after 48 hrs. Type of data set: functional, organism-based. An outline of the steps:
as §1

In data set [12] the test system is Saccharomyces cerevisiae. Briefly: Reduction of growth of Saccharomyces cerevisiae harboring gcn5delta mutant at 1 mM after 48 hrs. Format: functional, organism-based. An outline of the steps: as §1
Data set [13] concerns Saccharomyces cerevisiae. Briefly: Reduction of wild type Saccharomyces cerevisiae growth at 1 mM after 48 hrs. Format: functional, organism-based. The procedure, abridged:
as §1

Data set [14] concerns Saccharomyces cerevisiae. Briefly: Growth inhibition of Saccharomyces cerevisiae BY4742 harboring rtt109delta mutant at 0.75 mM after 48 hrs. Format: functional, organism-based. An outline of the steps:
as §1

The test system of data set [15] is Saccharomyces cerevisiae. Briefly: Growth inhibition of Saccharomyces cerevisiae S288c harboring sas2delta mutant at 0.75 mM after 48 hrs. Type of data set: functional, organism-based. The procedure, abridged:
as §1

The test system of data set [16] is Saccharomyces cerevisiae. In words: Growth inhibition of Saccharomyces cerevisiae S288c harboring elp3delta mutant at 0.75 mM after 48 hrs. Type of data set: functional, organism-based. The procedure, abridged:
as §1

Data set [17] concerns Saccharomyces cerevisiae. Briefly: Growth inhibition of Saccharomyces cerevisiae BY4742 harboring gcn5delta mutant at 0.75 mM after 48 hrs. Format: functional, organism-based. An outline of the steps:
as §1

Data set [18] deals with Saccharomyces cerevisiae. In words: Growth inhibition of Saccharomyces cerevisiae S288c harboring gcn5delta mutant at 0.75 mM after 48 hrs. Type of data set: functional, organism-based. An outline of the steps:
as §1

Data set [19] can be described thus: Cytotoxicity against human BE-SK-N-BE(2) cells assessed as cell viability at 100 uM after 48 to 72 hrs by trypan blue exclusion assay. Type of data set: cell-based. As to conditions: read-out: Activity. An outline of the steps:
(§2)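 Trypan blue exclusion on HeLa, U87 glioblastoma and BE-SK-N-BE(2) neuroblastoma cells. Compound added at final 50 and 100 µM and incubated 48 or 72 h at 37 °C, then cells collected and counted. About 1.5 × 10⁵ cells counted per point. Viability given as mean percentage of viable/dead cells relative to untreated controls.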

For data set [20], the system named is HeLa. In words: Cytotoxicity against human HeLa cells assessed as cell viability at 50 to 100 uM after 48 to 72 hrs by trypan blue exclusion assay. Type of data set: cell-based. An outline of the steps:
as §2

Data set [21] can be described thus: Cytotoxicity against human U87 cells assessed as cell viability at 50 to 100 uM after 48 to 72 hrs by trypan blue exclusion assay. The following applies: u-87mg atcc. Format: cell-based. An outline of the steps: as §2
The species entered for data set [22] is Homo sapiens. Briefly: Inhibition of histone acetyltransferase in human BE-SK-N-BE(2) cells assessed as AcH3 and H3AcK18 level after 72 hrs by Western blotting. Format: cell-based. The procedure, abridged:
(§3)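 HeLa, U87 and BE-SK-N-BE(2) cells incubated with compound at 50 or 100 µM for 48 or 72 h. Total lysates in 2× Laemmli buffer, boiled 10 min, run on 15% SDS-PAGE and blotted. Probed for acetyl-H3 and H3K18ac, with GAPDH as constitutive control.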
Background: A western blot detects proteins with antibodies after separation by electrophoresis.

The subject of data set [23] is U-87MG ATCC. Briefly: Inhibition of histone acetyltransferase in human U87 cells assessed as AcH3 and H3AcK18 level after 72 hrs by Western blotting. Type of data set: cell-based. The procedure, abridged: as §3
Data set [24] concerns HeLa. Briefly: Inhibition of histone acetyltransferase in human HeLa cells assessed as AcH3 and H3AcK18 level after 72 hrs by Western blotting. Type of data set: cell-based. An outline of the steps: as §3
The species entered for data set [25] is Homo sapiens. Briefly: Inhibition of histone acetyltransferase in human BE-SK-N-BE(2) cells assessed as AcH3 and H3AcK18 level after 48 to 72 hrs by Western blotting. Format: cell-based. The procedure, abridged: as §3
The subject of data set [26] is U-87MG ATCC. In words: Inhibition of histone acetyltransferase in human U87 cells assessed as AcH3 and H3AcK18 level after 48 to 72 hrs by Western blotting. Type of data set: cell-based. The procedure, abridged:
as §3

Data set [27] has as its system HeLa. Briefly: Inhibition of histone acetyltransferase in human HeLa cells assessed as AcH3 and H3AcK18 level after 48 to 72 hrs by Western blotting. Type of data set: cell-based. The procedure, abridged:
as §3

Data set [28] concerns the target Histone acetyltransferase p300 (Homo sapiens) (UniProt Q09472). In words: Inhibition of human recombinant histone acetyltransferase p300 assessed as acetylation of histone H3 at 0.6 mM. The procedure, abridged: (§4)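 Fluorescent in vitro HAT kit assay. Human recombinant HAT catalytic domains (Gcn5, p300, PCAF) were incubated with acetyl-CoA and histone H3 substrate, with inhibitor at 0.15, 0.3 and 0.6 mM. Anacardic acid at 15 µM served as reference. Residual activity measured relative to untreated control. Each reaction run three times, standard errors given.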

Data set [29] concerns the target Histone acetyltransferase KAT2B (Homo sapiens) (UniProt Q92831). Briefly: Inhibition of human recombinant histone acetyltransferase PCAF assessed as acetylation of histone H3 at 0.15 to 0.6 mM. The procedure, abridged:
as §4

Data set [30] addresses T1, Histone acetyltransferase SAS2 (Saccharomyces cerevisiae (strain ATCC 204508 / S288c) (Baker's yeast)) (UniProt P40963).
T1 sequence (whole entry): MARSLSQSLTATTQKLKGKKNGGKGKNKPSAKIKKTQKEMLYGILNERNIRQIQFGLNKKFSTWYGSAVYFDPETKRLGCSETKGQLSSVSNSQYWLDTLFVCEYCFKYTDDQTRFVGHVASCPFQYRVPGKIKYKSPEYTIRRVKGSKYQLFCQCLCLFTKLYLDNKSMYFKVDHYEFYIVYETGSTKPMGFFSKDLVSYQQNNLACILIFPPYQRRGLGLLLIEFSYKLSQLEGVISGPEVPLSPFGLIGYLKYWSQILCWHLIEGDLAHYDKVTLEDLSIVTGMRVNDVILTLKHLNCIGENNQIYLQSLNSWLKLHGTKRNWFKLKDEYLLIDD
Briefly: Inhibition of Saccharomyces cerevisiae S288c histone acetyltransferase assessed as acetylation of histone H4 at 0.6 to 0.8 mM by Western blotting. The procedure, abridged: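 S288c wild-type yeast grown at 28 °C in YPD with 1% DMSO, plus compound at 0.6 or 0.8 mM. Total protein extracts boiled in Laemmli buffer, run on 15% SDS-PAGE and blotted. Probed for pan-acetylated H3 and H4, with unmodified H3 and ADA2 as loading standards. Acetylation normalized to ADA2. Triplicate experiments, SD reported.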

The test system of data set [31] is Saccharomyces cerevisiae. In words: Growth inhibition of Saccharomyces cerevisiae BY4742 harboring gcn5delta mutant after 48 hrs. Format: functional, organism-based. The procedure, abridged:
as §1

In data set [32] the test system is Saccharomyces cerevisiae. In words: Growth inhibition of Saccharomyces cerevisiae S288c harboring gcn5delta mutant after 48 hrs. Format: functional, organism-based. The procedure, abridged: as §1
Data set [33] deals with Histone acetyltransferase GCN5 (Saccharomyces cerevisiae) (UniProt Q03330). In words: Inhibition of Saccharomyces cerevisiae S288c histone acetyltransferase assessed as acetylation of histone H3 at 0.6 to 0.8 mM by Western blotting.
Histone acetyltransferase GCN5 (Saccharomyces cerevisiae), sequence (Q03330 whole entry, looked up): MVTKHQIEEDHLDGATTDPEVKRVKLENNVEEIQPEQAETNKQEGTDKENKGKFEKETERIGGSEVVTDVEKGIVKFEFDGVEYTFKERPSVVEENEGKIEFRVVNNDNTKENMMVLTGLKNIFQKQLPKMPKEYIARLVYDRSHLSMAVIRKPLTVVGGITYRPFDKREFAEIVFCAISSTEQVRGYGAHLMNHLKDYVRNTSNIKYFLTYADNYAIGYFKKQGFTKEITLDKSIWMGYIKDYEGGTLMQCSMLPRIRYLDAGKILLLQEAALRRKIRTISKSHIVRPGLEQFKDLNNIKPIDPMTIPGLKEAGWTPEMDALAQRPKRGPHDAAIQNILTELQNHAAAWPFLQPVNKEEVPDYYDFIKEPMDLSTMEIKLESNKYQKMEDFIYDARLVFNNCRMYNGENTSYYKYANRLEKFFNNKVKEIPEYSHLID

Histone acetyltransferase p300 (Homo sapiens), sequence (Q09472 whole entry, the tested form may be a part): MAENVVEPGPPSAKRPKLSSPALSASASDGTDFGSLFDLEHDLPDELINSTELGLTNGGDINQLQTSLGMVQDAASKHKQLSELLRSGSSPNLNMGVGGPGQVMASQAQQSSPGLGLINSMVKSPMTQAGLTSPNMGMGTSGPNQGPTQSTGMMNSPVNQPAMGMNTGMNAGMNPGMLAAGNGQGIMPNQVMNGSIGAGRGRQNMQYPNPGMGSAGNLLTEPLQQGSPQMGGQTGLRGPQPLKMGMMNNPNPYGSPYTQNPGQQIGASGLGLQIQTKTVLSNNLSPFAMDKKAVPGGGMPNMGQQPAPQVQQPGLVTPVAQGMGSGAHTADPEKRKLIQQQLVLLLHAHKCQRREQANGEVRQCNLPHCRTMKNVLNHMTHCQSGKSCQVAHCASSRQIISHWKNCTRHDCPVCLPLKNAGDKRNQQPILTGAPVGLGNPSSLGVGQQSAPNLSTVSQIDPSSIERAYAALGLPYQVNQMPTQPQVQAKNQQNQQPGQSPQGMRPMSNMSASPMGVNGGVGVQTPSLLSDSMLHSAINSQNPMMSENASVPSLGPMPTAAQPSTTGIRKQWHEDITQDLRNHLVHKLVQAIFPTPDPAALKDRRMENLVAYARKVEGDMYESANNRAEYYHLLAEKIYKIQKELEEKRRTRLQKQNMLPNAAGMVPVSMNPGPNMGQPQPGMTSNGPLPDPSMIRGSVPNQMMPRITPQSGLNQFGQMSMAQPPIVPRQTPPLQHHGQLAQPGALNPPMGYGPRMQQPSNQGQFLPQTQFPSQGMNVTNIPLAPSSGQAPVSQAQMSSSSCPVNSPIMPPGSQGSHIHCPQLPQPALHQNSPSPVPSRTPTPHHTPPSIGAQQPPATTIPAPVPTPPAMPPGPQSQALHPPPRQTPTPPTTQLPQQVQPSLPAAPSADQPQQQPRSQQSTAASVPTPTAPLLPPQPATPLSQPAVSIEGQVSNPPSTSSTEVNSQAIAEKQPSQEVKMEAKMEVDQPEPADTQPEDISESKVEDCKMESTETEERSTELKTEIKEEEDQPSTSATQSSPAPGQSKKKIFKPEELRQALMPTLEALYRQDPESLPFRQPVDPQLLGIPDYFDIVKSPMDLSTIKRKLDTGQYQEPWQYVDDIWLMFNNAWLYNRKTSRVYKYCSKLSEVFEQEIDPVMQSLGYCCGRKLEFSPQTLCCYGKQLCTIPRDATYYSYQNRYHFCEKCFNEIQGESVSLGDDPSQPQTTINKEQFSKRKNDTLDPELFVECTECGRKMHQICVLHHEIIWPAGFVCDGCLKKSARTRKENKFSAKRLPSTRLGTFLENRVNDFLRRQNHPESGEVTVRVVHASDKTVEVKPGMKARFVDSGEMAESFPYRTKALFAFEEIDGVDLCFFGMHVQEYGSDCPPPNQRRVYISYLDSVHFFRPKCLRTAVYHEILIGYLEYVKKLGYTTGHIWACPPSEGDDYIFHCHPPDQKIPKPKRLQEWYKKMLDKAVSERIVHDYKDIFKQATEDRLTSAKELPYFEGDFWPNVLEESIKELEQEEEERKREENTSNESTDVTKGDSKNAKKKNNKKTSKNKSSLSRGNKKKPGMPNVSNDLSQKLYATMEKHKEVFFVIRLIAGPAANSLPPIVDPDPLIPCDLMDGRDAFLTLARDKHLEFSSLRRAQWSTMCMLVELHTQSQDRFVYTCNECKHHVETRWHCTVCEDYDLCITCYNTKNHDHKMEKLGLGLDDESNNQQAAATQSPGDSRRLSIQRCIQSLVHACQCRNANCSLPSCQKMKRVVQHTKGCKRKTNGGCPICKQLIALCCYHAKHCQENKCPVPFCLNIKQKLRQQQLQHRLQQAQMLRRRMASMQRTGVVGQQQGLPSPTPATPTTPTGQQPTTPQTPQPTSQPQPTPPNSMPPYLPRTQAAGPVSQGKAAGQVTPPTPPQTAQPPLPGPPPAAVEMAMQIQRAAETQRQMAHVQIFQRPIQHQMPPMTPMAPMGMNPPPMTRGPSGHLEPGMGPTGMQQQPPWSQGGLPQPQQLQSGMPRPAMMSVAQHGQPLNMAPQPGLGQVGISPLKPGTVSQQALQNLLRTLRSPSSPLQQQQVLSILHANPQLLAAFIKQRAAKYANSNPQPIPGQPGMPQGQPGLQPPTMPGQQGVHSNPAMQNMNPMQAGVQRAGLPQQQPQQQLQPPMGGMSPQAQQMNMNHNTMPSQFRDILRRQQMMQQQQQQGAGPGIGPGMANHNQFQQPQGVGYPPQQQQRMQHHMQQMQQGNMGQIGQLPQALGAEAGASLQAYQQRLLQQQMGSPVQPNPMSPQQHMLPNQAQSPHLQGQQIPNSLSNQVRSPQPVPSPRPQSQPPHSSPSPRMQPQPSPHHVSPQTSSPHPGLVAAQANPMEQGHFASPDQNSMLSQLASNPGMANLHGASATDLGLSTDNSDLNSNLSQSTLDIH
Histone acetyltransferase KAT2B (Homo sapiens), sequence (Q92831 whole entry, looked up): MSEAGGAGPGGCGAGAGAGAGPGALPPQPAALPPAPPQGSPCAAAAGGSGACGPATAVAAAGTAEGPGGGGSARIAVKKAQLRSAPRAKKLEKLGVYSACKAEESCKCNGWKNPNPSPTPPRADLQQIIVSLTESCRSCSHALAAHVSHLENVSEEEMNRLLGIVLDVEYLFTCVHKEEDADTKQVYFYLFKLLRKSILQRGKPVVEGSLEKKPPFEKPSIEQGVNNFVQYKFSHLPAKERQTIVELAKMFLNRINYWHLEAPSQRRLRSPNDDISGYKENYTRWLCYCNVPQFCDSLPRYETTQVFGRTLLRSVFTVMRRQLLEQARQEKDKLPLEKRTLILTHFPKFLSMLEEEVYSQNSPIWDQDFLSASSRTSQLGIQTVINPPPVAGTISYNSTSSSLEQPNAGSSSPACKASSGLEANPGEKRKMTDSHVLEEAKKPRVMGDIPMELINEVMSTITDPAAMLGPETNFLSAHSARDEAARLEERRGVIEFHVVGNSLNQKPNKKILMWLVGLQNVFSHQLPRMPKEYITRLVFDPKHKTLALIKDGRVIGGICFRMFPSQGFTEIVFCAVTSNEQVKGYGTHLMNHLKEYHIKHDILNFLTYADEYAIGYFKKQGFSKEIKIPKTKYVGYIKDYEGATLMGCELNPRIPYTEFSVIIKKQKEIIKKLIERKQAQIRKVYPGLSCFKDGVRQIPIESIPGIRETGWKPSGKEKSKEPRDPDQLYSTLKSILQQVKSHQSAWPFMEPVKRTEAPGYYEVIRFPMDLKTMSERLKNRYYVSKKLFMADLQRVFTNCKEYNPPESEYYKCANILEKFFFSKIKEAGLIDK

As to `CC/C(C)=N/Nc1nc(-c2ccc(Cl)cc2)cs1`, the “growth inhibition (GI)” value in the data set with Saccharomyces cerevisiae [1] and with Saccharomyces cerevisiae [2] was “Active” in each case. Also, the result in the data set on Saccharomyces cerevisiae [3] and with Saccharomyces cerevisiae [4] was Active.

As to `Clc1ccc(-c2csc(NN=C3CCCC3)n2)cc1`, the “growth inhibition (GI)” value in the data set on Saccharomyces cerevisiae [5], in the data set on Saccharomyces cerevisiae [6] and in the data set on Saccharomyces cerevisiae [7] was “inactive” each time. Also, the “growth inhibition (GI)” value with Saccharomyces cerevisiae [8] and in the data set on Saccharomyces cerevisiae [9] was “Active” in each case. For the same molecule, the outcome with Saccharomyces cerevisiae [10] and in the data set with Saccharomyces cerevisiae [11] was Active.

As for `CCC(CC)=NNc1nc(-c2ccc(Cl)cc2)cs1`, the “growth inhibition (GI)” value in the data set on Saccharomyces cerevisiae [1] and in the data set on Saccharomyces cerevisiae [2] was “Active” throughout. Moreover, the outcome in the data set on Saccharomyces cerevisiae [3] and in the data set on Saccharomyces cerevisiae [4] was Active.

Regarding `C/C(=N/Nc1nc(-c2ccc(Cl)cc2)cs1)c1ccccn1`, the result in the data set with Saccharomyces cerevisiae [12] and in the data set on Saccharomyces cerevisiae [13] was Active.

Regarding `COc1cc(/C=C/C(=O)CC(=O)/C=C/c2ccc(O)c(OC)c2)ccc1O`, the “growth inhibition (GI)” value with Saccharomyces cerevisiae [14], in the data set with Saccharomyces cerevisiae [15] and with Saccharomyces cerevisiae [16] was “inactive” throughout. The “growth inhibition (GI)” value in the data set on Saccharomyces cerevisiae [17] and with Saccharomyces cerevisiae [18] was “Active” throughout.

For orientation: inhibition means the drop in the measured response relative to a control, in per cent. For `CC(C)=NNc1nc(-c2ccc(Cl)cc2)cs1`, in [19], the viability at 100 µM is 30%. Also, the Activity result (in the data set on HeLa [20]; in data set [21]) was “Non-toxic” throughout. In addition, the inhibition entry (in the data set listed under Homo sapiens [22]; in the data set with U-87MG ATCC [23]; in the data set with HeLa [24]; in [28]) was “Active” throughout. The inhibition result in the data set filed under Homo sapiens [25] is “Dose-dependent effect”; with U-87MG ATCC [26] it was “Dose-dependent effect”; with HeLa [27], “Dose-dependent effect”; in [33] it was 50%. Further, the inhibition result in data set [29] and in [30] was “inactive” throughout. Moreover, the “growth inhibition (GI)” value in the data set with Saccharomyces cerevisiae [31] and in the data set with Saccharomyces cerevisiae [32] was “Dose-dependent effect” each time. Also, the “growth inhibition (GI)” value in the data set with Saccharomyces cerevisiae [1] and with Saccharomyces cerevisiae [2] was “Active” each time. The outcome in the data set with Saccharomyces cerevisiae [3] and in the data set on Saccharomyces cerevisiae [4] was Active.
